# From ChEMBL document CHEMBL4513216, “Probing the Open Global Health Chemical Diversity Library for Multistage-Active Starting Points for Next-Generation Antimalarials” (ACS Infect Dis, 2020)
# Assay: Toxicity liver stage against HepG2, at 10uM
# Format: cell-based
# Set-up: test concentration 10 uM, cell line HepG2-A16-CD81EGFP
# Conditions: human, HepG2-A16-CD81EGFP cells; read-out: INHIBITION
# How it was run: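 Uninfected HepG2-A16-CD81EGFP cells, 3 × 10^3 per well, 1536-well, plated on prespotted compound at 10 μM final, parasite-free screening media added to match infected plates; puromycin 10 μM positive, DMSO 0.5% negative; run in parallel with 48 h PbLuc assay at 37 °C, 5% CO2; viability by CellTiter-Glo luminescence, normalized to controls.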
row,SMILES,cytotoxicity at 10 µM
1,CCn1ncc(CN2CCCC(C(=O)c3ccc(Cl)cc3)C2)c1C (stereo not given),0.522%
2,CNC(=O)C1CN(Cc2cc(C)on2)CCN(C(C)=O)C1 (stereo not given),-3.02%
3,COc1ccc(CN2CCN(C(C)=O)CC3(CC(=O)N(C)C3)C2)cc1 (stereo not given),9.74%
4,Cc1ccccc1OCC(O)C(=O)N1CCC2(CC1)CN(C)C(=O)O2 (stereo not given),-47.6%
5,Nc1cc2c(nn1)CCN(C(=O)c1ccc(-c3ccco3)[nH]c1=O)C2,-3.73%
6,Cc1cc(NC(=O)CN2CCN(c3nccs3)C(C)C2)no1 (stereo not given),-9.66%
7,COc1cccc(N2CCN(C(=O)C(O)c3ccccc3Cl)CC2=O)c1 (stereo not given),3.25%
8,Fc1ccc(C2(NCc3noc(C4CC4)n3)CCC2)cc1,-0.304%
9,CCCn1nc(C)c(C(=O)N(C)[C@@H]2CC[C@@H](OC)[C@@H]2O)c1C,4.36%
10,Cc1cc(N2CCCN(Cc3ccc(C)o3)CC2)ccn1,-5.51%
11,COc1ccc(C)cc1CN1CCN(Cc2nccn2C)CC1,5.5%
12,CC(=O)N1CCc2c(nc(-c3cccnc3)nc2N(C)CC(O)CO)C1 (stereo not given),-2.03%
13,CN1CCc2nc(N(C)C)nc(N3CCC(O)CC3)c2C1,-0.879%
14,Cc1csc(C(C)(C)NCC(=O)N2CCCC(C(F)(F)F)C2)n1 (stereo not given),6.32%
15,Cc1ccc(N2CCCC(NCc3ccncc3)C2)nn1 (stereo not given),2.55%
16,O=C1O[C@@H]2CN(c3ccncc3)C[C@@H]2N1CCCc1ccc(F)cc1,-3.73%
17,Cn1cc(CN2CCCC3(CCN3S(C)(=O)=O)C2)cn1 (stereo not given),-68.4%
18,Cn1cc(-c2cnc(N3CCOCC3)nc2)cc1C(=O)O,-14.6%
19,CN(C)C(=O)CN1CC=C(c2cnn(Cc3ccccc3)c2)CC1,-6.12%
20,Cn1ccnc1CNC1CCCN(Cc2noc(C3CC3)n2)C1 (stereo not given),-11.1%
21,Cc1ccc(CN2CCC(O)(Cn3nc(-c4cccs4)oc3=O)CC2)o1,8.52%
22,NC(=O)C1CCCN1Cc1ccccc1NC(=O)CC(F)(F)F (stereo not given),13.1%

row,SMILES,cytotoxicity at 10 µM
1,CCCNC(=O)c1cccc(CNCc2csc(CC)n2)c1,-10.7%
2,Cc1ccc(NC(=O)c2ccc(CC3CC(=O)NC3=O)cc2)cc1O (stereo not given),4.99%
3,CN1CCC(N(CCc2ccccc2)Cc2noc(C3CC3)n2)CC1,-3.49%
4,O=C1CC(c2cccnc2)c2c(c(C(=O)O)cn2-c2cccc(F)c2)N1 (stereo not given),-0.585%
5,CCN(CC)C(=O)Cn1c(C)cc2nc(SC)n(CC(C)C)c(=O)c21,-12.8%
6,COc1ccccc1-c1noc(CCC(=O)NC(C)Cn2cccn2)n1 (stereo not given),5.67%
7,Cc1cc(C)n(CC(C)CNC(=O)NCc2ccco2)n1 (stereo not given),-2.58%
8,CN(CC(=O)N1CCCC1)C(=O)c1ccccc1F,11.7%
9,COc1ncccc1-c1nc(-c2ccccn2)nn1C1CCS(=O)(=O)C1 (stereo not given),-6.1%
10,CC1CN(C)CCN1C(=O)Nc1nc(-c2ccc[nH]2)cs1 (stereo not given),-1.94%
11,NC(=O)c1ccc(NC(=O)Cn2cc(-c3ccccc3)ncc2=O)cc1,4.6%
12,Cn1ccc(C(=O)NCc2ccc(N3CCOCC3)nc2)cc1=O,-14.3%
13,CSc1ccc(NCC(=O)NCC2CC2)cc1F,0.936%
14,CCc1cnc(CCNS(C)(=O)=O)s1,2.17%
15,Cc1ccccc1NC1CCN(C(=O)CCc2ccco2)CC1,-16.2%
16,CC(NC(=O)c1ccoc1)C(=O)N(C)Cc1ccc(O)cc1 (stereo not given),-3.59%
17,O=C(Cc1noc(C(=O)NCCO)n1)Nc1cccc(C(F)(F)F)c1,8.9%
18,Cc1ccccc1CNC(=O)CNc1ccc(OC2CCOC2)cc1 (stereo not given),2.77%
19,CC(C)c1ccc(C(CN)N2CCc3sccc3C2)cc1 (stereo not given),1.66%
20,C[C@H]1C[C@@H]2CCN(C(=O)c3cnccn3)C[C@H]2O1,2.96%
21,COC(=O)c1cc(NCc2cscn2)ccc1C,5.17%
22,CN(C)C(=O)[C@@H]1C[C@H]2OCC[C@H]2N(CCOc2ccc(Cl)cc2)C1,-124%

row,SMILES,cytotoxicity at 10 µM
1,O=C(NC1CC1)[C@H]1C[C@H]2OCC[C@H]2N(Cc2cccnc2)C1,0.698%
2,Cc1c(C)c(C)c2[nH]c(-c3cn(C4CCNCC4)nn3)nc2c1C,-0.966%
3,CCOCCC(=O)N(C)CC1Cc2ccccc2CN1C (stereo not given),-8.77%
4,COCCc1noc(CN2CCOC(Cn3nc(C)cc3C)C2)n1 (stereo not given),-6.66%
5,O=C1NCCCCC1SCc1coc(-c2ccc(F)cc2)n1 (stereo not given),47.5%
6,COc1ccc2c(c1)CN(Cc1nc3c(cnn3C)c(=O)[nH]1)CC2,-8.57%
7,O=C(NCC(O)COc1ccc(F)cc1)C1(c2ccc(F)cc2)CC1 (stereo not given),2.71%
8,O=C(Cc1cccc(O)c1)N1CCCC(O)(CN2CCOCC2)CC1 (stereo not given),-3.28%
9,CN1C[C@H]2CCN(C(=O)NC3CCCC3)CC[C@H]2S1(=O)=O,2.66%
10,CC(C)CNC(=O)CN1C=Nc2ccccc2S1(=O)=O,-2.09%
11,Cc1nc(-c2ccccc2)n(CC(=O)N(C(C)C)C(C)C)n1,-4.57%
12,CCCNC(=O)c1cccc(CNCc2csc(C(C)C)n2)c1,6.14%
13,COCCCN1CC2(CCN(C(=O)Cc3csc(C)n3)CC2)CC1=O,5.06%
14,CCN(CC)CCc1nc2c([nH]1)CC(c1ccc(Cl)cc1)CNC2=O (stereo not given),-58.9%
15,COCCCNC(=O)CN(C)C(=O)c1cc(C)ccc1N(C)C(C)C,-4.84%
16,CC(=O)NCCCNC(=O)N(C)C(C)Cc1ccc(Cl)cc1 (stereo not given),0.866%
17,O=C(COCC(F)(F)C(F)F)N1CCC(c2ncc[nH]2)CC1,-53.9%
18,Cc1ccc(-n2nc3n(c2=O)CCN(C(=O)c2ccc(Cl)cc2)C3)cc1,6.78%
19,CC(C)Cn1cncc1CNC1CCSC1 (stereo not given),-2.34%
20,OCC1(O)CCN(Cc2ccc(-c3cc[nH]n3)s2)CC1,-135%
21,O=C(CN1CCCS1(=O)=O)Nc1ccc(OC2CCCC2)cc1,-7.31%
22,O=C(c1ccco1)N1CCc2ncnc(NCc3ccccn3)c2CC1,5.61%

row,SMILES,cytotoxicity at 10 µM
1,Cc1cccc(C(=O)N2CCC(C(=O)c3cc(F)ccc3F)CC2)n1,-0.448%
2,CC(C(=O)N1CCN(c2ncccn2)CC1)n1cncn1 (stereo not given),-1.24%
3,O=C(CNc1nc(C(F)(F)F)cs1)N1CCc2sccc2C1,15.1%
4,CC(C)c1nn(C)cc1CNCc1cccc(N(C)C)c1,-0.509%
5,COc1cc(C(=O)NCCc2ccccc2OC)on1,0.409%
6,CN(Cc1noc(C2CC2)n1)C1CCN(Cc2ccc(F)c(F)c2)C1 (stereo not given),-0.279%
7,c1coc(-c2noc(CN3CCc4cncnc4C3)n2)c1,-9.39%
8,Cc1cc(C(=O)N2CCCC(C)C2)ccc1NCC(=O)N1CCOCC1 (stereo not given),-0.153%
9,CCc1nccn1CC1CCCN1S(=O)(=O)N1CCCOCC1 (stereo not given),-11.5%
10,CCCC1CN(CCOc2ccccc2)C(=O)c2cccnc2O1 (stereo not given),-6.77%
11,CC(=O)N1CCO[C@@H]2CN(C(=O)c3ccc4ccccc4c3)CC[C@@H]2C1,1.35%
12,CCN1CCn2c(C)cnc2C12CCN(C(=O)CC(C)C)CC2,-5.93%
13,Cn1cc(CN(C/C=C/c2ccccc2)C2CC2)cn1,-10.1%
14,CS(=O)(=O)N1CCC(c2nnc3ccc(C(=O)N4CCCC4)cn23)C1 (stereo not given),1.47%
15,CCOc1ccc(C(=O)N(Cc2cnn(C)c2)C(C)C)cc1OCC,-8.4%
16,O=C(c1csc(-c2ncccn2)n1)N1CCCC1Cn1cccn1 (stereo not given),0.533%
17,CNC(=O)CN(C)C(=O)c1cc2ccccc2cc1OC,17.1%
18,Cc1cccnc1C(=O)N1C[C@@H]2CC[C@H](Oc3cccc(F)c3)[C@@H]2C1,0.297%
19,O=c1n(CC2CCCCO2)nc(CC2CCNCC2)n1-c1ccccc1 (stereo not given),-6.66%
20,CCc1ncc(C(=O)NC(C)(C)C(=O)OC)s1,5.01%
21,CCc1nc(N)sc1C(=O)N1CCC(c2cc(O)nc(C)n2)CC1,-2.56%
22,O=C(Cc1ccccn1)N1CCC2(CCCN(CC3CCOCC3)C2)C1 (stereo not given),-122%

row,SMILES,cytotoxicity at 10 µM
1,CC(=O)N1CCCn2nc(CNc3cc(C)ncn3)cc2C1,5.19%
2,COc1cccc(OCC(=O)N2CCC3(CC2)[C@H](O)C[C@@H]3OC)c1,0.866%
3,CCC1CCCCN1C(=O)Cn1nc(-c2cc(C)oc2C)cc(N)c1=O (stereo not given),2.44%
4,O=S(=O)(C1CC1)N1CCc2ncnc(-c3ccncc3)c2CC1,-3.27%
5,Cc1nc(CC(=O)N2CCCC2c2nc(C(C)C)no2)cs1 (stereo not given),4.33%
6,Cc1cnc(CCNC(=O)C2CCN(S(=O)(=O)c3ccc(F)cc3)C2)s1 (stereo not given),2.56%
7,O=C(NCC(=O)N1CCCC(c2ccccc2)CC1)c1ccoc1 (stereo not given),-4.31%
8,COc1cc(CNCCn2cc(C)cn2)cc2c1OCCO2,-9.07%
9,O=C(C1CCOCC1)N1C[C@H]2CCC[C@@]2(COc2ccccn2)C1,-0.587%
10,CC(=O)NC(C)C(=O)Nc1ccc(OCc2cccc(F)c2)cc1C (stereo not given),0.305%
11,O=C(NCCc1ccncc1)c1cccc(S(=O)(=O)N[C@@H]2CCNC2)c1,4.93%
12,O=C(NC1CCS(=O)(=O)c2ccccc21)c1cccs1 (stereo not given),-0.0399%
13,CC(Cn1cccn1)NC(=O)N1CCN(Cc2ccsc2)CC1 (stereo not given),-11.6%
14,COc1ccc(C2Nc3cc(Cl)ccc3C3=NCCN32)cc1OC (stereo not given),1.05%
15,CS(=O)(=O)NCC1CCCN(C(=O)c2ccc3c(c2)CCCC3)C1 (stereo not given),-3.54%
16,CCn1cnnc1CN(C)C(=O)C1CCC(=O)N(CC2CCCCC2)C1 (stereo not given),-1.33%
17,c1ccc(Oc2cccc(OC34CCCN(CC3)C4)c2)cc1 (stereo not given),0.681%
18,Cc1cc(NCCS(C)(=O)=O)nc2cc3c(cc12)CCC3,8.05%
19,CC(C)(CNC(=O)C1(c2ccccc2)CCOCC1)C(=O)O,1.25%
20,CC(C)n1cnc(-c2nc(C(=O)NC3CC3)c3ccccn23)c1,-102%
21,COc1ccc(Cl)cc1CCNC(=O)NCc1noc(C)n1,-4.76%
22,COCCN(C)C(=O)c1nc2c(s1)CCCN2C,-143%
